Assays:
Cytochrome P450 2A6 [1] = biological target: T1, Cytochrome P450 2A6 (Homo sapiens, UniProt P11509); experiment: Inhibition of human CYP2A6 in baculovirus-infected insect cell system using […] as substrate preincubated for 10 mins by fluorescence assay
T1 sequence (P11509 whole entry): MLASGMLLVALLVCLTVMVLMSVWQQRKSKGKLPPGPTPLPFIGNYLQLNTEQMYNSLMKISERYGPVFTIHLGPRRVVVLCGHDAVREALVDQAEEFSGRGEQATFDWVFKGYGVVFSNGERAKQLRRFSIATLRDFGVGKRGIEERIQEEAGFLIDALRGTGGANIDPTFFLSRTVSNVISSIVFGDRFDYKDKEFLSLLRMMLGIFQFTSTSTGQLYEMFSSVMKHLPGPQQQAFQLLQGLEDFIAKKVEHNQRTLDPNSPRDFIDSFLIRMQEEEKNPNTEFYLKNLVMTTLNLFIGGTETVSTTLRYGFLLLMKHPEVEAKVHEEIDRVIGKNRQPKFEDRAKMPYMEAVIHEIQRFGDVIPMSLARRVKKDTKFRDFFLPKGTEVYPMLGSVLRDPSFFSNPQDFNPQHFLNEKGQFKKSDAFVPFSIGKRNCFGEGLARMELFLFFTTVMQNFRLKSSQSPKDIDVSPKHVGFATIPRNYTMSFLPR
Method in brief: (§1)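 Coumarin 7-hydroxylation by baculovirus/insect-cell human CYP2A6. Reaction started with NADPH (final 0.33 mM) and preincubated 10 min at 37 °C. Stopped with 10% TCA, then 1.6 M glycine-NaOH added; 7-hydroxycoumarin fluorescence read at ex 355/em 450 nm. Blanks subtracted; activity as % of control; IC50 by nonlinear fitting.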

Cytochrome P450 2A6 [2] = biological target: T1, Cytochrome P450 2A6; experiment: Inhibition of human CYP2A6 in baculovirus-infected insect cell system using […] as substrate incubated for 30 mins prior to substrate addition measured after 10 mins by fluorescence assay; conditions: for inhibition (INH): human, 10 min
Cytochrome P450 2A6 [3] = biological target: T1, Cytochrome P450 2A6; experiment: Competitive inhibition of human CYP2A6 in baculovirus-infected insect cell system assessed as nicotine metabolism after 15 mins
Method in brief: (§2)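 Nicotine oxidation by expressed CYP2A6 (with P450 reductase and cytochrome b5): 10 pmol CYP and 10 pmol b5/ml, 1 mM NADPH, 50 µl cytosol, 50 mM Tris–HCl pH 7.4, 37 °C, 15 min. Stopped with 4% v/v Na2CO3; 5-methylcotinine internal standard; nicotine and metabolites quantified by HPLC. Drug concentrations expressed as free base.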

Cytochrome P450 2A6 [4] = biological target: T1, Cytochrome P450 2A6; experiment: Reversible inhibition of human CYP2A6 in baculovirus-infected insect cell system using […] as substrate preincubated for 10 mins by fluorescence assay; method in brief: as §1
Cytochrome P450 2A6 [5] = biological target: T1, Cytochrome P450 2A6; experiment: Inhibition of human CYP2A6 in baculovirus-infected insect cell system using […] as substrate in presence of mouse liver cytosolic fraction by fluorescence assay
Cytochrome P450 2A6 [6] = biological target: T1, Cytochrome P450 2A6; experiment: (§3) Irreversible inhibition of human CYP2A6 in baculovirus-infected insect cell system using […] as substrate incubated for 10 mins by fluorescence assay
Method in brief: (§4)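 Inactivation: five inhibitor concentrations plus vehicle preincubated various times (including 0 min) with 5–20 pmol CYP2A6 and NADPH. Then diluted 10–40 fold into 50 mM Tris–HCl pH 7.4, 5 mM MgCl2, 10 µM coumarin, 0.3 mM NADPH, 10 min at 37 °C. Kobs from ln activity vs time; Kinact and Ki from double-reciprocal regression.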

CYP2A6 = biological target: T2, CYP2A6 (Homo sapiens, UniProt P11509); experiment: as §3; conditions: human, probe coumarin (printed: coumarin 7); method in brief: as §4
T2 sequence (P11509 whole entry): T1 sequence (P11509 whole entry)

Cytochrome P450 2A6 [7] = biological target: T1, Cytochrome P450 2A6; experiment: Mixed-type inhibition of human CYP2A6 in baculovirus-infected insect cell system assessed as nicotine metabolism after 15 mins; method in brief: as §2
Cytochrome P450 2A6 [8] = biological target: T1, Cytochrome P450 2A6; experiment: Irreversible inhibition of human CYP2A6 in baculovirus-infected insect cell system assessed as nicotine metabolism after 15 mins; method in brief: as §2

Row | Compound | IC50 (Cytochrome P450 2A6 [1]) [µM] | inhibition (INH) (Cytochrome P450 2A6 [2]) | also measured
1 | Cc1csc2ccc(Cl)cc12 | 88 | Active | –
2 | NCc1cc2ccccc2s1 | – | Active | Ki (Cytochrome P450 2A6 [1]): 0.01 µM
3 | Brc1cc2ccccc2o1 | 140 | – | –
4 | O=Cc1cc2ccccc2o1 | 17 | – | –
5 | O=Cc1c[nH]c2cc(Br)ccc12 | 57 | Active | Ki (Cytochrome P450 2A6 [1]): 3.3 µM
6 | OCc1csc2ccccc12 | 37 | Active | –
7 | N#CCc1csc2ccc(Cl)cc12 | 51 | Active | –
8 | O=CCc1coc2ccccc12 | < 100 | – | –
9 | O=C(Cl)c1csc2ccccc12 | 270 | – | –
10 | OCc1cc2cc(Br)ccc2o1 | < 100 | – | –
11 | OCc1cc2ccccc2s1 | 18 | Active | –
12 | Cc1cc2cc(N)ccc2[nH]1 | 34 | Active | –
13 | O=Cc1c[nH]c2ccccc12 [3-FORMYLINDOLE] | 79 | Active | Ki (Cytochrome P450 2A6 [1]): 11 µM
14 | NCc1cc2cc(Br)ccc2o1 | < 100 | – | –
15 | O=Cc1c[nH]c2cccc(Br)c12 | 12 | Active | Ki (Cytochrome P450 2A6 [1]): 8.6 µM
16 | N#Cc1csc2ccc(Cl)cc12 | 41 | Active | –
17 | O=Cc1cc2cc(Br)ccc2o1 | 72 | – | –
18 | N#Cc1cc2ccccc2o1 | 52 | – | –

More lines, main results first:

Row | IC50 (Cytochrome P450 2A6 [1]) [µM] | inhibition (INH) (Cytochrome P450 2A6 [2]) | Compound | also measured
19 | 8.4 | Active | Cn1ccc2ccc(C=O)cc21 | –
20 | 0.9 | Active | O=Cc1ccc2sccc2c1 | –
21 | 1.5 | Active | CNCc1cc2cnccc2s1 | –
22 | 1.5 | Active | O=Cc1ccc2cc[nH]c2c1 | –
23 | 1 | Active | NCc1cc2cnccc2s1 | –
24 | 5.2 | Active | NCc1cc2ccncc2s1 | –
25 | 1.4 | Active | CN(C)Cc1cc2cnccc2s1 | Ki (Cytochrome P450 2A6 [1]): 0.6 µM; Ki (Cytochrome P450 2A6 [3]): 0.5 µM; inhibition (INH) (Cytochrome P450 2A6 [4]): Active
26 | 0.4 | Active | O=Cc1cc2ccncc2s1 | Ki (Cytochrome P450 2A6 [1]): 0.06 µM; Ki (Cytochrome P450 2A6 [3]): 4.2 µM; inhibition (INH) (Cytochrome P450 2A6 [5]): Not Active
27 | 3.2 | – | O=Cc1cc2ccccc2s1 | Ki (Cytochrome P450 2A6 [6]; read-out: Ki(app)): 0.13 µM; IC50 (Cytochrome P450 2A6 [2]): 0.8 µM
28 | 11 | – | O=Cc1cc2ccccc2[nH]1 | kinact at 10 min (CYP2A6): 0.00133 s⁻¹; Ki (Cytochrome P450 2A6 [6]; read-out: Ki): 2.4 µM; IC50 (Cytochrome P450 2A6 [2]): 1.8 µM
29 | 0.5 | Active | CNCc1cc2ccccc2s1 | –
30 | 7.4 | Active | Brc1ccc2[nH]ccc2c1 | –
31 | 8.1 | – | Cc1ccc(C#N)cc1 | –
32 | 8 | – | O=Cc1cc2cccnc2s1 | kinact at 10 min (CYP2A6): 0.00133 s⁻¹; Ki (Cytochrome P450 2A6 [6]; read-out: Ki): 2.4 µM; IC50 (Cytochrome P450 2A6 [2]): 0.4 µM
33 | 5 | – | O=Cc1csc2ccc(Br)cc12 | Ki (Cytochrome P450 2A6 [6]; read-out: Ki(app)): 1.5 µM; IC50 (Cytochrome P450 2A6 [2]): 0.5 µM
34 | 0.7 | Active | NCc1csc2ccc(Br)cc12 | Ki (Cytochrome P450 2A6 [1]): 0.2 µM; Ki (Cytochrome P450 2A6 [7]): 0.8 µM; inhibition (INH) (Cytochrome P450 2A6 [4]): Active
35 | 0.4 | Active | O=Cc1ccc2[nH]ccc2c1 | Ki (Cytochrome P450 2A6 [1]): 0.07 µM; Ki (Cytochrome P450 2A6 [3]): 1.8 µM; inhibition (INH) (Cytochrome P450 2A6 [5]): Not Active
36 | 0.4 | – | O=Cc1ccc2occc2c1 | Ki (Cytochrome P450 2A6 [1]): 0.07 µM; kinact at 10 min (CYP2A6): 0.00133 s⁻¹; Ki (Cytochrome P450 2A6 [6]; read-out: Ki): 2.4 µM; IC50 (Cytochrome P450 2A6 [2]): 0.05 µM; Ki (Cytochrome P450 2A6 [3]): 5.5 µM; inhibition (INH) (Cytochrome P450 2A6 [5]): Not Active
37 | 6.6 | Active | NC(=S)c1csc2ccncc12 | –
38 | 2.2 | Active | CNCc1cc2cccnc2s1 | Ki (Cytochrome P450 2A6 [1]): 0.8 µM
39 | 0.3 | Active | O=Cc1cc2cnccc2s1 | Ki (Cytochrome P450 2A6 [1]): 0.07 µM; Ki (Cytochrome P450 2A6 [3]): 1.1 µM; inhibition (INH) (Cytochrome P450 2A6 [4]): Active; inhibition (INH) (Cytochrome P450 2A6 [5]): Not Active
40 | 11 | Active | O=Cc1cccc2ccsc12 | –
41 | 0.68 | Active | Cn1ccc2cc(C=O)ccc21 | –
42 | 1.6 | – | N#Cc1ccc2occc2c1 | Ki (Cytochrome P450 2A6 [1]): 0.1 µM; kinact at 10 min (CYP2A6): 0.00133 s⁻¹; Ki (Cytochrome P450 2A6 [6]; read-out: Ki): 2.4 µM; IC50 (Cytochrome P450 2A6 [2]): 0.6 µM; Ki (Cytochrome P450 2A6 [8]): 0.2 µM
43 | 3.4 | Active | Cc1ccc2sc(C=O)cc2c1 | –
44 | 0.4 | Active | NCc1csc2ccc(Cl)cc12 | Ki (Cytochrome P450 2A6 [1]): 0.09 µM; Ki (Cytochrome P450 2A6 [7]): 6 µM
45 | 7.4 | – | CCc1ccc(C#N)cc1 | –

— ChEMBL document CHEMBL3352764, “Rational design of novel CYP2A6 inhibitors” (Bioorg Med Chem, 2014)
